From the EternaBench riboswitch data

Tested on: MS2 coat protein
Experiment: apparent Kd, MS2 coat protein; higher = weaker binding; RNA-MaP array; FMN 200 µM where present
How it was run: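 Green signal from SNAP-549-labelled MS2 coat protein was normalised to red-channel RNA signal and to the median Fmax of control clusters. The protein was titrated from 0.7 or 1.5 nM, doubling to 3 µM, without and then with constant ligand, over designs transcribed by stalled E. coli RNA polymerase on Illumina sequencing-chip clusters, in 100 mM Tris-HCl pH 7.5, 80 mM KCl, 4 mM MgCl2, BSA, DTT, yeast tRNA and Tween-20. The apparent Kd is the median of filtered per-cluster binding-curve fits.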

[1] = designed as: ON switch for flavin mononucleotide, no ligand
[2] = ligand present: flavin mononucleotide, designed as: ON switch for flavin mononucleotide
[3] = designed as: OFF switch for flavin mononucleotide, no ligand
[4] = ligand present: flavin mononucleotide, designed as: OFF switch for flavin mononucleotide

GUAUCUUACUGAGGAUAUUUACGAUUAGUGUAGACAUGAGGAUCACCCAUGUGGCGUUAGUCACGGGAGAAGGCAGUUUGAUAC
apparent Kd [1]: 0.0825 µM | apparent Kd [2]: 0.0213 µM

GCCAUGCUGGUGACGGAUAACACAUGAGGAUCACCCAUGUACAGAAGGCGGAAUUAGCGUAGGACCGAGGAUAUGUGCGUGAGG
apparent Kd [3]: 0.0308 µM | apparent Kd [4]: 0.0423 µM

ACUAUACGAGGAUAUACUGACGGGCCUCGGGCGUCCCUGCGACAUGAGGAUCACCCAUGUAGAAGGCGUAUACU
apparent Kd [3]: 0.0393 µM | apparent Kd [4]: 0.0928 µM

AUCAGCUCGUCAGGAUAUACGUCACUGCGUCAGCAGUGUGGUAAGAUCACAUGAGGAUCACCCAUGUAGAAGGGAUGAGCUGAU
apparent Kd [3]: 0.0133 µM | apparent Kd [4]: 0.288 µM

GUUUAGUGAGGAUAUGUGGCUUCGAUCGUGAGAUCGAGGCUACAGAAGGCACAUGAGGAUCACCCAUGUUCCUU
apparent Kd [3]: 0.0144 µM | apparent Kd [4]: 0.0516 µM

UUUUAACAUGAGGAUCACCCAUGUGAGGAUAUCGAAAUUUAUAUUUAUAUUUAUAAAACGAGAAGGCACAUUUU
apparent Kd [3]: 0.103 µM | apparent Kd [4]: 0.119 µM

GUGGUCAGACAUGAGGAUCACCCAUGUGGAAUAAAUAACAGACAGGAUAUUAAAUAUAGGAUAUAUAAGAAGGGUCGAUUGGUG
apparent Kd [1]: 0.0911 µM | apparent Kd [2]: 0.0916 µM

GUCCGGCGUGUAGGAUAUGGAUCCGAUUAGGAUCCAGAAGGACAUGAGGAUCACCCAUGUACAUGUAAACAGUCAUCACCGGAA
apparent Kd [3]: 0.0092 µM | apparent Kd [4]: 0.0577 µM

GGUGCGUAUGUGAGGAUAUGCUGGUCCUUGGAUCGGCAGAAGGCACAUGAGGAUCACCCAUGUGGUGUCGUUCC
apparent Kd [3]: 0.12 µM | apparent Kd [4]: 0.0554 µM

CCGCAGUGUCUUCAGAAGACAUGAGGAUCACCCAUGUACCAGGAGGAUAUAGUGCGCUUUCCGCGCUAGAAGGCUUGGAUAUAG
apparent Kd [3]: 0.115 µM | apparent Kd [4]: 0.0708 µM

CGAGACCUCACAGGAUAUGCUGGACUUUGUCCAGCAGAAGGGUGAAAACAUGAGGAUCACCCAUGUAUGGUCUCCAAAUUUAAU
apparent Kd [1]: 0.176 µM | apparent Kd [2]: 0.0139 µM

AACAAAGACACAGGAUAUCCACAAAUACAUGAGGAUCACCCAUGUUCGAAAGGAGAAGGGUGGCACCGGUACAAUCUGGUUAUC
apparent Kd [1]: 0.275 µM | apparent Kd [2]: 0.0893 µM

AUACAUGAGGAUCACCCAUGUUACAUGGCCUUGAUAGAUUGUAGAAGGAUGUUAUUAUUUUUUUCAUAGGAUAUACUAUUUAGU
apparent Kd [3]: 0.12 µM | apparent Kd [4]: 0.105 µM

AAGAAGGACGCAGGAUAUCCAGGACCUCCCGCAGGAGAAGGGCGAGACAUGUGGAUCACCCAGACAUGAGGAUCACCCAUGUAG
apparent Kd [3]: 0.0225 µM | apparent Kd [4]: 0.021 µM

GGGUGACAUGAGGAUCACCCAUGUCAGGAUAUGCUUGAGCUUGAGAAAUCGAGUUCGAGUAGAAGGGACUGCCC
apparent Kd [3]: 0.0473 µM | apparent Kd [4]: 0.0723 µM

GUUAUUUAUGUAGGAUAUGCGAGGCGAGCCUAAGCAGAAGGACAUGAGGAUCACCCAUGUAUUGCGGUUUGCGUUCAGAUCGCU
apparent Kd [3]: 0.0211 µM | apparent Kd [4]: 0.0378 µM

CCCUUUAGAGGAUAUACAUGAGGAUCACCCAUGUCUUGGGUCCGGCCUGAUCUGGUACGUAGAAGGCUGUUGGU
apparent Kd [3]: 0.187 µM | apparent Kd [4]: 0.158 µM

UUGGAGUACGUAGGAUAUGUAGGAUAUUCCUACAUGAGGAUCACCCAUGUAUGCAUGGAAGAAGGACAGAAGGACGUGCUCCAU
apparent Kd [1]: 0.219 µM | apparent Kd [2]: 0.016 µM

UAAUAAAACGAUCGGCGAUCCAUACAUGAGGAUCACCCAUGUAGAAGGCACUCUACAAAGUAGAGUGAGGAUAUACGAGAUCGA
apparent Kd [3]: 0.00785 µM | apparent Kd [4]: 0.105 µM

AAAACAUACCGAGGAUAUUCAUUUAAUAAAUAAACAUGAGGAUCACCCAUGUGGCAAAAGCCUAGGGAGAAGGCGGAAUGCUAA
apparent Kd [1]: 0.0334 µM | apparent Kd [2]: 0.0265 µM

AUGCUUCACACAGGAUAUACAUGAGGAUCACCCAUGUGUCCAAAGUAGCCGACACGAGCUACGCGGUAGAAGGGUGUGAAGCAU
apparent Kd [3]: 0.0186 µM | apparent Kd [4]: 0.0522 µM

AGCUACGUUUCGUAGCAGUGUCAUCGAGAAGGCCUCAUAACAUGAGGAUCACCCAUGUUUGCAUGGGAGGAUAUCGAUGAUACA
apparent Kd [1]: 0.206 µM | apparent Kd [2]: 0.0564 µM

AGGUACAUGAGGAUCACCCAUGUAAGAGCCCUCAUGCGAUGUAGAAGGAUAAUGCGAGAAGUGCUAUAGGAUAUACAUGAGAAA
apparent Kd [3]: 0.14 µM | apparent Kd [4]: 0.143 µM

AAAAAACAUGAGGAUCACCCAUGUGAGGAUAUCUGAAAAAAAAAAAAAAAAAAGAAAAAGAGAAGGCGCAAAGA
apparent Kd [3]: 0.124 µM | apparent Kd [4]: 0.0652 µM

UUAAUUCGAAACAUGAGGAUCACCCAUGUGUUGUGGUUAAUAUAGGAUAUGUGUAUACUUUUAUGACAGAAGGAUGAUGGUACU
apparent Kd [1]: 0.0143 µM | apparent Kd [2]: 0.0118 µM

ACCCAACAUGAGGAUCACCCAUGUCAGGAUAUCCAUCUAUACUCGAAAGAGUAUAGAUGGAGAAGGGACAGAGG
apparent Kd [3]: 0.0948 µM | apparent Kd [4]: 0.0929 µM

AGUUUAUAUCGAGGAUAUAAGUCUAGGACAUGAGGAUCACCCAUGUAUGUCUUAGAAGGCGAUAUAAACAGCCUGUUACAGGCA
apparent Kd [1]: 0.0315 µM | apparent Kd [2]: 0.00704 µM

CAUUAAUUCAUUAUAGUAAUUAUACAGGAUAUGUUACAUGAGGAUCACCCAUGUAUUCAUGGUAUACAGAAGGGUAAUACUAGA
apparent Kd [3]: 0.0126 µM | apparent Kd [4]: 0.0139 µM

AGUACACAUGAGGAUCACCCAUGUGAGGAUAUCGAUGUCCCAGGGCGGGUGCGGGACUCGAGAAGGCACUUGGU
apparent Kd [3]: 0.0471 µM | apparent Kd [4]: 0.154 µM

GCCCUCGCUGAGGAUAUUAUCUGGUUCGAUUGAUAAGAAGGCAGUACAUGAGGAUCACCCAUGUGGUUCGUUCG
apparent Kd [3]: 0.0709 µM | apparent Kd [4]: 0.377 µM

UAAUCGUUGCAGAAGGUUAUUUUUUUAACAAGUCUCUUAACAUGAGGAUCACCCAUGUUUUUGAUGAAGGAUAUGCAACGGUAG
apparent Kd [3]: 0.00589 µM | apparent Kd [4]: 0.00615 µM

UCCCUAAGGCGGGCCGACCAUACAUGAGGAUCACCCAUGUCGAGAAGGUGCUCACGGGUGGGUGGCAAGGAUAUCGGGUCGGAU
apparent Kd [1]: 0.0788 µM | apparent Kd [2]: 0.0405 µM

CCCUCACAUGAGGAUCACCCAUGUCAGGAUAUUCAAAGCGCAAAUGCGCCAAAUGCAGGAAGAAGGGACGUGCC
apparent Kd [3]: 0.0151 µM | apparent Kd [4]: 0.0205 µM

UAUACUUACGAAGGAUAUGGUUACAUGAGGAUCACCCAUGUAUGUAUAUUGAUCUUGUAUUUUAACCAGAAGGUCGUGAGUAUA
apparent Kd [3]: 0.143 µM | apparent Kd [4]: 0.114 µM

GGGUGGCGUAGAGGAUAUAUGGUACAUGAGGAUCACCCAUGUACAUAUGAUGUUCAUGUUUAUGUAUAGAAGGCUACGUCGCUA
apparent Kd [1]: 0.0101 µM | apparent Kd [2]: 0.00976 µM

CUUUUGUGAGGAUAUGUGGCUUCGAUCGUGAGAUCGAGGCUACAGAAGGCACAUGAGGAUCACCCAUGUUCCUU
apparent Kd [3]: 0.0176 µM | apparent Kd [4]: 0.0697 µM

CGUAACUGCAUAGGAUAUUGAUACAUGAGGAUCACCCAUGUUUUUCGGAUUAGAUAUAUACUUAGCAAGAAGGAUGGAGUUACG
apparent Kd [1]: 0.00958 µM | apparent Kd [2]: 0.00657 µM

AACAUGUCAGGAUAUGCGAAGGCGUCUGACAGACGAGGCUAGCAGAAGGGACAUGAGGAUCACCCAUGUAAAAA
apparent Kd [3]: 0.0989 µM | apparent Kd [4]: 0.129 µM

UGGUACUAGGGAGGAUAUGUGAAGAUACAUGAGGAUCACCCAUGUUUAAGAAUGCCGAGAGGCAACUAGAAGGCCCUAGUACCU
apparent Kd [1]: 0.0085 µM | apparent Kd [2]: 0.00565 µM

CAGGUAGACUGAGGAUAUACAAAAGACCUAGUCUAUCUAGGUCAAAUCACAUGAGGAUCACCCAUGUAGAAGGCAGUCUGCCUG
apparent Kd [3]: 0.0168 µM | apparent Kd [4]: 0.0273 µM

GUAUGAAAUACAGGAUAUGUUAGUUUUAAGUGUAUUGGUUAUUACUUAAUUACAGAAGGGUAUUACAUGAGGAUCACCCAUGUA
apparent Kd [1]: 0.0165 µM | apparent Kd [2]: 0.0108 µM

AUAUUACGAGGAUAUCGUUUUUAUCACAUGAGGAUCACCCAUGUAAUUUAUGUUUCGUUUCGAGAAGGCGUAAGUU
apparent Kd [3]: 0.0198 µM | apparent Kd [4]: 0.022 µM

UUAAAUCAUGUAGGAUAUGCAUGGCGAAGCUACGCAGAAGGACAUGAGGAUCACCCAUGUUCUGGCUACCGGAUACGGUGGCAA
apparent Kd [3]: 0.0206 µM | apparent Kd [4]: 0.0836 µM

GUGGUCAGACAUGAGGAUCACCCAUGUGGAAUAAAUAAGGGACAGGAUAUUUAAUAUAGGAUAUAGAAGAAGGGUUGGUUGGUG
apparent Kd [1]: 0.106 µM | apparent Kd [2]: 0.138 µM

UGUUUUGAAGUAGGAUAUCAACACACAUGAGGAUCACCCAUGUUAGAUGUGGAUGUUGUAUGUUAUGAGAAGGACUUCGAUUCG
apparent Kd [3]: 0.0256 µM | apparent Kd [4]: 0.0954 µM

AGUUGGCGAGGAUAUACAUGAGGAUCACCCAUGUGAGAGAAAAAAAGGAGAAAAAAAAGUAGAAGGCGCUGACA
apparent Kd [3]: 0.0375 µM | apparent Kd [4]: 0.12 µM

ACACUGUGAGGAUAUACAUGAGGAUCACCCAUGUUAAGGAAGUCGUGGUUAAUUUAAGGUAGAAGGCGCUUAUU
apparent Kd [3]: 0.0413 µM | apparent Kd [4]: 0.0428 µM

UGAUCCCAUGUCAGGAUAUAGAGGCGGUAGCCUGGCUAGAAGGGACAUGAGGAUCACCCAUGUCGGUUCUUGCC
apparent Kd [3]: 0.0355 µM | apparent Kd [4]: 0.0213 µM

AGGAAGUGAGGAUAUGCAGUAGCUAGUGGACGCUAGCACAUGUAGAAGGCACAUGAGGAUCACCCAUGUUUAAA
apparent Kd [3]: 0.0305 µM | apparent Kd [4]: 0.0283 µM

UUCAAGUUGCGAGGAUAUCGUGUUAACAUGAGGAUCACCCAUGUAAAGGUAUAUUAAAUUAUCUUCGAGAAGGCGCUUAAUGUA
apparent Kd [1]: 0.0226 µM | apparent Kd [2]: 0.0203 µM

GUUUCCAGAGGAUAUGCGAGGGUGUACCUCUAACAGCUCAAACAUGAGGAUCACCCAUGUAGAAGGCUGAUCAU
apparent Kd [3]: 0.0198 µM | apparent Kd [4]: 0.0182 µM

AAGAAGUGAGGAUAUGCUGCUCGUCACUUGCGUGAUGAGUAGCAGAAGGCACAUGAGGAUCACCCAUGUAAAGA
apparent Kd [3]: 0.044 µM | apparent Kd [4]: 0.053 µM

AAAUUGUCAGGAUAUCCUGCUAUACGCAAUAUGUAUUCACGGGAGAAGGGACAUGAGGAUCACCCAUGUUUGAA
apparent Kd [3]: 0.0215 µM | apparent Kd [4]: 0.03 µM

CCCGAGUUAGGAUAUCGGACCGGUCCGCGCGGACUGGCAAUUGAGAAGGAACAUGAGGAUCACCCAUGUGAGUA
apparent Kd [3]: 0.0255 µM | apparent Kd [4]: 0.0523 µM

UGGUGGAAGCAGGAUAUGCUAGAAGUGUAGAAUGCAGAAGGGCUAACAUGAGGAUCACCCAUGUAAGAGGUGUU
apparent Kd [3]: 0.319 µM | apparent Kd [4]: 0.237 µM
